Laboratory results from PMC10651775 (Blood, 2022).
Counter-ions that a name gives are not always drawn.

Legend:
[1] = Plasma valemetostat pharmacokinetics, noncompartmental analysis; type: in vivo, human; settings: Mean (SD); for AUC / Cmax: human, plasma, oral, 200 mg; for AUC: AUCtau, Cycle 1 day 15 (steady state)
Procedure, shortened: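 Patients took oral test compound, 200 mg once daily, fasting. Serial and trough blood samples were taken for plasma drug levels. Total and unbound drug were measured at steady state on cycle 1 day 15. Accumulation ratio was derived from AUC over the dosing interval.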

[2] = system: patients with R/R ATL; test: Phase 2 trial of valemetostat: investigator-assessed response; type: in vivo, human; settings: 7/25 (CR plus CRu)
Procedure, shortened: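 Investigator-assessed response in patients given ≥1 dose of oral test compound, 200 mg once daily, fasting, 28-day cycles. Nodal/extranodal lesions were measured by CT as sums of products of greatest diameters, skin by visual review and modified severity-weighted assessment tool, and blood by white cell, lymphocyte and abnormal lymphocyte counts. ORR was the proportion with best response CR, CRu or PR, with a Clopper-Pearson 90% CI.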

[3] = system: ATL cell; settings: compared with tazemetostat and GSK126; cited from earlier work
[4] = system: patients with R/R ATL; test: Phase 2 trial of valemetostat: safety; type: in vivo, human
Procedure, shortened: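 Safety population: all patients receiving ≥1 dose of oral test compound, 200 mg once daily, fasting, in continuous 28-day cycles; dose was reduced to 50 mg with strong CYP3A plus P-gp inhibitors. Adverse events were coded with MedDRA version 23.1 and graded by CTCAE version 5.0.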

[5] = Grade ≥3 hematologic TEAE, % of patients
[6] = hematologic TEAE, all grades, % of patients

Compound: Cc1cc(C)c(CNC(=O)c2cc(Cl)c3c(c2C)O[C@@](C)([C@H]2CC[C@H](N(C)C)CC2)O3)c(=O)[nH]1 [valemetostat, Valemetostat tosylate]
- Rac (accumulation ratio for AUCtau) ([1]; Total, Cycle 1 day 15): 1.19
- Rac (accumulation ratio for AUCtau) ([1]; Unbound, Cycle 1 day 15): 1.27
- AUC ([1]; Total): 20800 ng·h/mL
- AUC ([1]; Unbound): 584 ng·h/mL
- Cmax ([1]; Total valemetostat, Cycle 1 day 1, 200 mg once daily): 2230 ng/mL
- Cmax ([1]; Total valemetostat, Cycle 1 day 15): 2300 ng/mL
- Cmax ([1]; Unbound valemetostat, Cycle 1 day 1): 81.7 ng/mL
- Cmax ([1]; Unbound valemetostat, Cycle 1 day 15): 84.9 ng/mL
- investigator-assessed CR rate [2]: 28.0%
- attenuation of ATL cell growth in vitro [3]: greater attenuation of ATL cell growth in vitro at lower concentrations than tazemetostat and GSK126
- TEAEs leading to dose reduction ([4]; 2 patients): 8%
- Serious TEAEs ([4]; 8 patients): 32%
- Secondary malignancies, including hematologic malignancy or myelodysplastic syndrome ([4]; AE of special interest): not observed
- TEAEs that required dose interruption ([4]; Five patients): 20%
- anemia [4, 5]: 32%
- leukopenia [4, 5]: 12%
- lymphopenia [4, 5]: 16%
- neutropenia [4, 5]: 12%
- thrombocytopenia [4, 5]: 32%
- Grade ≥3 TEAEs ([4]; N = 25): 15 (60.0) n (%)
- Grade ≥3 TRAEs ([4]; N = 25): 14 (56.0) n (%)
- Serious TEAE ([4]; N = 25): 8 (32.0) n (%)
- Serious TRAEs ([4]; N = 25): 7 (28.0) n (%)
- TEAEs leading to discontinuation ([4]; N = 25): 2 (8.0) n (%)
- TEAEs leading to interruption ([4]; N = 25): 5 (20.0) n (%)
- TEAEs leading to reduction ([4]; N = 25): 2 (8.0) n (%)
- TRAEs ([4]; N = 25): 24 (96.0) n (%)
- TRAEs leading to discontinuation ([4]; N = 25): 2 (8.0) n (%)
- TRAEs leading to interruption ([4]; N = 25): 4 (16.0) n (%)
- TRAEs leading to reduction ([4]; N = 25): 2 (8.0) n (%)
- TEAEs ([4]; N = 25, All AEs): 25 (100.0) n (%)
- Alopecia ([4]; TEAE, All grades, N = 25): 10 (40.0) n (%)
- Decreased appetite ([4]; TEAE, All grades, N = 25): 5 (20.0) n (%)
- Dysgeusia ([4]; TEAE, All grades, N = 25): 9 (36.0) n (%)
- Pyrexia ([4]; TEAE, All grades, N = 25): 5 (20.0) n (%)
- anemia ([4]; TEAE, All grades, N = 25): 13 (52.0) n (%)
- leukopenia ([4]; TEAE, All grades, N = 25): 5 (20.0) n (%)
- lymphopenia ([4]; TEAE, All grades, N = 25): 6 (24.0) n (%)
- neutropenia ([4]; TEAE, All grades, N = 25): 7 (28.0) n (%)
- thrombocytopenia ([4]; TEAE, All grades, N = 25): 20 (80.0) n (%)
- Alopecia ([4]; TEAE, Grade ≥3, N = 25): 0 n (%)
- Decreased appetite ([4]; TEAE, Grade ≥3, N = 25): 2 (8.0) n (%)
- Dysgeusia ([4]; TEAE, Grade ≥3, N = 25): 0 n (%)
- Pyrexia ([4]; TEAE, Grade ≥3, N = 25): 0 n (%)
- anemia ([4]; TEAE, Grade ≥3, N = 25): 8 (32.0) n (%)
- leukopenia ([4]; TEAE, Grade ≥3, N = 25): 3 (12.0) n (%)
- lymphopenia ([4]; TEAE, Grade ≥3, N = 25): 4 (16.0) n (%)
- neutropenia ([4]; TEAE, Grade ≥3, N = 25): 3 (12.0) n (%)
- thrombocytopenia ([4]; TEAE, Grade ≥3, N = 25): 8 (32.0) n (%)
- discontinued study treatment owing to AEs ([4]; Two patients (cardiac failure, thrombocytopenia)): 8%
- patients with thrombocytopenia who required dose modification ([4]; discontinuation 1 patient, dose interruption 2 patients): Three of 20
- median time to recovery ([4]; grade 4 thrombocytopenia, recovery to platelet count ≥25 × 10^9/L): 3 days
- anemia [4, 6]: 52%
- leukopenia [4, 6]: 20%
- lymphopenia [4, 6]: 24%
- neutropenia [4, 6]: 28%
- thrombocytopenia [4, 6]: 80%
- patients requiring a red blood cell transfusion for anemia ([4]; in vivo): 3 patients
- patients requiring platelet transfusions for thrombocytopenia ([4]; in vivo): Five
- treatment-related deaths ([4]; in vivo): No treatment-related deaths occurred
- patients who experienced grade 4 thrombocytopenia ([4]; platelet count <25 × 10^9/L): 3 patients
